Key:
[1] = Inhibition of mouse RML prion protein infected in mouse ScN2a-cl3 cells after 5 days; type: cell-based; details: N2a-cl3, 120 h
[2] = AUC in mouse brain at 40 mg/kg, po administered as single dose; type: ADME, organism-based; parameters: dose 40 mg/kg, route oral
[3] = Cmax in FVB mouse plasma at 10 mg/kg, po administered as single dose; type: ADME, organism-based; parameters: dose 10 mg/kg, route oral
Summary of the method: (§1)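 Female FVB mice were given a single dose, 1 mg/kg iv or 10 mg/kg po, and plasma and brain were analysed separately. Brain samples were whole-brain homogenate. Parameters came from concentration–time curves: Vss, clearance, half-life, Cmax, AUC, brain/plasma AUC ratio and bioavailability.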

Mus musculus [4] = test: Antiprion activity against mouse RML prion protein infected in mouse assessed as mouse survival at 210 mg/kg/day (reference value: 118 +/- 1 days); type: organism-based
Mus musculus [5] = test: Antiprion activity against mouse Scrapie prion protein ME7 infected in mouse assessed as mouse survival at 210 mg/kg/day (reference value: 126 +/- 2 days); type: organism-based
[6] = Drug concentration at steady state in mouse brain assessed as total compound level in brain homogenates at 130 mg/kg/day, po measured after 3 days; type: ADME, organism-based; parameters: route oral; details: brain homogenate, read-out: Css
Summary of the method: (§2)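 Mice received compound mixed into a liquid rodent diet for 3 days at about 40, 80, 130 or 210 mg kg-1 day-1. Plasma and brain were collected at the end of the last dosing cycle, at a single time point, and analysed as in the single-dose PK studies. Values are total drug in brain homogenate and are treated as pseudo-steady-state concentrations.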

[7] = Drug concentration at steady state in mouse brain assessed as total compound level in brain homogenates at 80 mg/kg/day, po measured after 3 days; type: ADME, organism-based; parameters: route oral; details: brain homogenate, read-out: Css; summary of the method: as §2
Plasma = test: (§3) AUC in mouse plasma at 10 mg/kg, po administered as single dose; type: ADME, organism-based; parameters: dose 10 mg/kg, route oral; details: in vivo
[8] = AUC in FVB mouse plasma at 1 mg/kg, iv administered as single dose; type: ADME, organism-based; parameters: dose 1 mg/kg, route intravenous
[9] = Oral bioavailability in FVB mouse […] at 10 mg/kg administered as single dose; type: ADME, organism-based; details: plasma; summary of the method: as §1
[10] = AUC in FVB mouse plasma at 10 mg/kg, po administered as single dose; type: ADME, organism-based; parameters: dose 10 mg/kg, route oral
[11] = Unbound fraction in mouse brain; type: ADME, tissue-based
Summary of the method: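 The fraction unbound in mouse brain tissue was estimated with an in vitro brain tissue binding assay.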

[12] = Cmax in FVB mouse brain at 10 mg/kg, po administered as single dose; type: ADME, organism-based; parameters: dose 10 mg/kg, route oral; summary of the method: as §1
[13] = Drug concentration at steady state in mouse brain assessed as total compound level in brain homogenates at 40 mg/kg/day, po measured after 3 days; type: ADME, organism-based; parameters: route oral; details: brain homogenate, read-out: Css; summary of the method: as §2
[14] = Clearance in FVB mouse plasma at 1 mg/kg, iv administered as single dose; type: ADME, organism-based; parameters: dose 1 mg/kg, route intravenous; summary of the method: as §1
[15] = Cmax in FVB mouse plasma at 1 mg/kg, iv administered as single dose; type: ADME, organism-based; parameters: dose 1 mg/kg, route intravenous; summary of the method: as §1
[16] = Half life in FVB mouse plasma at 10 mg/kg, po administered as single dose; type: ADME, organism-based; parameters: dose 10 mg/kg, route oral; summary of the method: as §1
[17] = Ratio of drug level in brain to plasma in FVB mouse brain at 10 mg/kg, po administered as single dose; type: ADME, organism-based; parameters: dose 10 mg/kg, route oral; details: brain and plasma, read-out: BPR; summary of the method: as §1
[18] = Half life in FVB mouse plasma at 1 mg/kg, iv administered as single dose; type: ADME, organism-based; parameters: dose 1 mg/kg, route intravenous; summary of the method: as §1
[19] = AUC in FVB mouse brain at 10 mg/kg, po administered as single dose; type: ADME, organism-based; parameters: dose 10 mg/kg, route oral
Cervus elaphus nelsoni = test: Antiprion activity against elk PrpC protein infected in mouse chronic wasting disease model assessed as increase in mouse survival (reference value: 108 +/- 3 days)
[20] = Drug concentration at steady state in mouse brain assessed as total compound level in brain homogenates at 210 mg/kg/day, po measured after 3 days; type: ADME, organism-based; parameters: route oral; details: brain homogenate, read-out: Css; summary of the method: as §2
[21] = Volume of distribution at steady state in FVB mouse plasma at 1 mg/kg, iv administered as single dose; type: ADME, organism-based; parameters: dose 1 mg/kg, route intravenous; details: read-out: Vdss; summary of the method: as §1
Brain [22] = test: (§4) AUC in mouse brain at 10 mg/kg, po administered as single dose; type: ADME, organism-based; parameters: dose 10 mg/kg, route oral; details: in vivo
Mus musculus [23] = test: Increase in survival in sc dosed mouse prion disease model assessed as extension of survival relative to untreated control; type: functional
Mus musculus [24] = test: Increase in survival in sc dosed mouse prion disease model assessed as increase in survival; type: functional
Brain [25] = test: (§5) Cmax in mouse brain at 10 mg/kg, po administered as single dose; type: ADME, organism-based; parameters: dose 10 mg/kg, route oral; details: in vivo
[26] = as §3; type: ADME, organism-based; parameters: dose 10 mg/kg, route oral; details: plasma
[27] = as §5; type: ADME, organism-based; parameters: dose 10 mg/kg, route oral; details: brain
[28] = as §4; type: ADME, organism-based; parameters: dose 10 mg/kg, route oral; details: brain

Cc1ccc(Nc2nc(-c3ccc(-c4ccccn4)s3)cs2)nc1
EC50 [1]: 1.2 µM | AUC [2]: 4.6 µM·h

Cc1cccc(Nc2nc(-c3ccc(-c4ccccc4)cc3)cs2)n1
Cmax [3]: 1.66 µM | EC50 [1]: 1.3 µM | Survival (Mus musculus [4]): 204 days | Survival (Mus musculus [5]): 214 days | concentration at 72 h [6]: 31.8 µM | concentration at 72 h [7]: 19.3 µM | AUC [2]: 303 µM·h | AUC (Plasma): 6.99 µM·h | AUC [8]: 2.78 µM·h | bioavailability [9]: 40.3% | AUC [10]: 11.2 µM·h | fraction unbound [11]: 0.08 | Cmax [12]: 2.45 µM | concentration at 72 h [13]: 8.7 µM | clearance [14]: 0.92 L/h/kg | Cmax [15]: 2.49 µM | half-life [16]: 4.65 h | Kp [17]: 2.6 | half-life [18]: 2.16 h | AUC [19]: 29.1 µM·h | Survival (Cervus elaphus nelsoni): 237 days | concentration at 72 h [20]: 37.4 µM | Vd [21]: 2.46 L/kg | AUC (Brain [22]): 9.78 µM·h

c1ccc2cc(Nc3nc(-c4ccncc4)cs3)ncc2c1
concentration at 72 h [6]: 0.04 µM | concentration at 72 h [7]: 0.08 µM | AUC [2]: 59.1 µM·h | concentration at 72 h [13]: 0.02 µM | concentration at 72 h [20]: 0.1 µM

C(=N/Nc1ccc(-c2cnco2)cc1)/c1ccncc1
Cmax [3]: 0.83 µM | AUC [8]: 0.83 µM·h | bioavailability [9]: 24.8% | AUC [10]: 2.06 µM·h | Cmax [12]: 0.46 µM | clearance [14]: 4.56 L/h/kg | Cmax [15]: 1.76 µM | half-life [16]: 1.01 h | Kp [17]: 0.51 | half-life [18]: 0.22 h | AUC [19]: 1.06 µM·h | Vd [21]: 1.53 L/kg

Cc1ccc(Nc2nc(-c3ccncc3)cs2)nc1
EC50 [1]: 1.6 µM | AUC [2]: 9.7 µM·h

Cc1cccc(Nc2nc(-c3ccc(N4CCOCC4)cc3)cs2)n1
EC50 [1]: 0.051 µM

Cc1cccc(Nc2nc(-c3cc4ccccc4o3)cs2)n1
EC50 [1]: 1.5 µM | concentration at 72 h [6]: 3.74 µM | concentration at 72 h [7]: 2.7 µM | AUC [2]: 65.4 µM·h | concentration at 72 h [13]: 1.31 µM | concentration at 72 h [20]: 3.23 µM

Cc1ccnc(Nc2nc(-c3ccncc3)cs2)c1
EC50 [1]: 5 µM | AUC [2]: 34.6 µM·h

c1ccc2cc(Nc3nc(-c4cc5ccccc5o4)cs3)ncc2c1
EC50 [1]: 0.92 µM | AUC [2]: 10.9 µM·h

O=C(CN1CCCC1)Nc1ccc(Cc2ccc(NC(=O)CN3CCCC3)cc2)cc1
Activity (Mus musculus [23]): 12% | Survival (Mus musculus [24]): 20%

Cc1ccnc(Nc2nc(-c3ccc(-c4ccccn4)s3)cs2)c1
Cmax [3]: 0.43 µM | AUC [2]: 60.2 µM·h | AUC [8]: 0.3 µM·h | bioavailability [9]: 27.3% | AUC [10]: 0.82 µM·h | fraction unbound [11]: 0.08 | Cmax [12]: 1.62 µM | clearance [14]: 9.05 L/h/kg | Cmax [15]: 0.52 µM | half-life [16]: 0.98 h | Kp [17]: 5.53 | half-life [18]: 1.18 h | AUC [19]: 4.54 µM·h | Vd [21]: 12.6 L/kg

Cc1cccc(Nc2nc(-c3ccc(-c4ccncc4)cc3)cs2)n1
EC50 [1]: 0.087 µM | Cmax (Brain [25]): 0.5 µM | AUC (Brain [22]): 1.68 µM·h

Cc1cccc(Nc2nc(-c3ccc(-c4ccnn4C)cc3)cs2)n1
EC50 [1]: 0.089 µM

O=C(Nc1nc(-c2ccc(-c3ccccc3)cc2)cs1)C1CC1
AUC [26]: 12.7 µM·h | Cmax [27]: 4.34 µM | AUC [28]: 18.6 µM·h

COc1ccc(-c2csc(Nc3cc4ccccc4cn3)n2)cc1OC
concentration at 72 h [6]: 0.14 µM | concentration at 72 h [7]: 0.06 µM | AUC [2]: 6.3 µM·h | concentration at 72 h [13]: 0.03 µM | concentration at 72 h [20]: 0.32 µM

Cc1cccc(Nc2nc(-c3ccc(-c4cccnc4)cc3)cs2)n1
EC50 [1]: 0.068 µM | AUC (Plasma): 15.6 µM·h | Cmax (Brain [25]): 2.46 µM | AUC (Brain [22]): 10.9 µM·h

Cc1cccc(Cn2cc(-c3ccc(-c4cccnc4)cc3)cn2)n1
EC50 [1]: > 10 µM

Cc1ccc(Nc2nc(-c3cc(-c4ccccc4)no3)cs2)nc1
EC50 [1]: 0.95 µM | concentration at 72 h [6]: 23.3 µM | concentration at 72 h [7]: 5.39 µM | AUC [2]: 23.2 µM·h | concentration at 72 h [13]: 0.88 µM | concentration at 72 h [20]: 12.6 µM

Source: ChEMBL document CHEMBL3352428, “Successes and challenges in phenotype-based lead discovery for prion diseases” (J Med Chem, 2014)
